Laboratory results as given in publication PMC6851657 (Clinical Pharmacology and Therapeutics, 2019).
Read-outs that look alike come from different tables or passages of the source. Marks after values point to notes of the source that are not given here.

How the values were obtained:
[1] = cited from earlier work; for t1/2 / AUCinf / Cmax / Tmax: observed; for t1/2: GM (CV%); for AUCinf / Cmax: GM (CV%; 90% CI); for Tmax: median (range)
[2] = observed, ref Novartis data on file, cited from earlier work; for AUCinf / Cmax / t1/2: GM (CV%; range)
[3] = biological target: T1, CYP2C9 (Homo sapiens, UniProt P11712); format: in vitro ADME
Method in brief: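 Genotype-specific hepatic intrinsic clearance (CLint,h) was back-calculated from population PK total plasma clearance for each CYP2C9 genotype (*1/*1, *1/*2, *1/*3, *2/*2, *2/*3, *3/*3). Clearance was assumed to be entirely CYP-mediated hepatic metabolism, with purely passive hepatocyte uptake. CLint,h was split across CYP2C9, 3A4, 2B6, 2C8 and 2C19 by in vitro phenotyping fm. fu(mic) was set to 1. Values served as SimCYP PBPK inputs.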

[4] = day 28, observed, cited from earlier work; for AUC(0–24 h) / Cmin: GM (CV%); for Cmax: GM (CV%; 90% CI)
[5] = cited from earlier work
[6] = biological target: T1, CYP2C9; details: cited from earlier work
[7] = ref Novartis data on file, 5, cited from earlier work
[8] = single oral 0.25 mg, observed, cited from earlier work
[9] = biological target: T2, CYP3A4 (Homo sapiens, UniProt P08684); details: in vitro phenotyping, normalized to 100%; cited from earlier work
[10] = biological target: CYP2C19 (Homo sapiens, UniProt P33261); assay: Enzyme phenotyping, intrinsic clearance by retrograde calculation; format: in vitro ADME
[11] = cited from earlier work; for AUC decrease: coadministration of itraconazole
[12] = biological target: T2, CYP3A4; assay: Enzyme phenotyping, intrinsic clearance by retrograde calculation; format: in vitro ADME
[13] = biological target: T3, CYP2C8 (Homo sapiens, UniProt P10632); assay: as above; format: in vitro ADME
T3 sequence (P10632 1-490): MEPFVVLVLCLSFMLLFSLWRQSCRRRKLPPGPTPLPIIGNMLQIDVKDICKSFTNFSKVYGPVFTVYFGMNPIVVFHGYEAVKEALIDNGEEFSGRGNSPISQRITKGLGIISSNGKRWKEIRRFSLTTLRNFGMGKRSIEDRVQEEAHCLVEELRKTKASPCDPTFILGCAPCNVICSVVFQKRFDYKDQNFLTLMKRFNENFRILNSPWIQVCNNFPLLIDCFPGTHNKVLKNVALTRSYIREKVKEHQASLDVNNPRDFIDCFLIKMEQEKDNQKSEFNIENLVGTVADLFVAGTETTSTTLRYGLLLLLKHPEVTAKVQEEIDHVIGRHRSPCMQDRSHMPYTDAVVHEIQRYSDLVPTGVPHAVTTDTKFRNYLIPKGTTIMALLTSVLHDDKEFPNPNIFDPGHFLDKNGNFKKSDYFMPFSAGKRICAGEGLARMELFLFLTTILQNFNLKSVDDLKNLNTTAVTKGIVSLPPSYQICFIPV

[14] = 0.3 mg solution p.o. single dose
[15] = 2.5 mg capsule p.o. single dose
[16] = 2.5 mg solution p.o. single dose
[17] = 17.5 mg capsule p.o. single dose
[18] = coadministration of rifampin, CYP2C9*1/*1
[19] = coadministration with fluconazole, CYP2C9*1/*1

T1 sequence (P11712 whole entry): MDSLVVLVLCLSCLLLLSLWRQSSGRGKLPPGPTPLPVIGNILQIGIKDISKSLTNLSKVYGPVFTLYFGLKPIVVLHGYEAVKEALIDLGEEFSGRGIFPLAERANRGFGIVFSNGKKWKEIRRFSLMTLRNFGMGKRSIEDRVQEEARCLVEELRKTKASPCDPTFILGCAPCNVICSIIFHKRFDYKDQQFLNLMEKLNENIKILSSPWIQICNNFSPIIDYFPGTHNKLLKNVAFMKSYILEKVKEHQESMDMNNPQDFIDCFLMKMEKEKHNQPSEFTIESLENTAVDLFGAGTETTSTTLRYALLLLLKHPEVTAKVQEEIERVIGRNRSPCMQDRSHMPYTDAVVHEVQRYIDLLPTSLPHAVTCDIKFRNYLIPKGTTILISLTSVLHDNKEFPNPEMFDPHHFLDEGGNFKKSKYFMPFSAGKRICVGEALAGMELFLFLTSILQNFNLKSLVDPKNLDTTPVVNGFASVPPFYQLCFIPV
T2 sequence (P08684 whole entry): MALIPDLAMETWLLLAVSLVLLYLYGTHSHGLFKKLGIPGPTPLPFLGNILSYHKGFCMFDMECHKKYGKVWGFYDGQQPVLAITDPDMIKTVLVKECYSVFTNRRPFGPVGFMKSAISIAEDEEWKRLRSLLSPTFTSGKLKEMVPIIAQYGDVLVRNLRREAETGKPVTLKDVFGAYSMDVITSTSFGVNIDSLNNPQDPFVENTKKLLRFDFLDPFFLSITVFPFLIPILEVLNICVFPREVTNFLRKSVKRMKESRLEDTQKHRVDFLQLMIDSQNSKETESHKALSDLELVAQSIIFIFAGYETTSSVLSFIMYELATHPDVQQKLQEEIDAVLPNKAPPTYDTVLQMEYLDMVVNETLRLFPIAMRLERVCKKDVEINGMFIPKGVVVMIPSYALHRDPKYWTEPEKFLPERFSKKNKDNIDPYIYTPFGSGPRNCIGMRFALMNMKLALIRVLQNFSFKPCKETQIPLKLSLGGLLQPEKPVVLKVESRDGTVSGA
Sequence of CYP2C19 (P33261 whole entry): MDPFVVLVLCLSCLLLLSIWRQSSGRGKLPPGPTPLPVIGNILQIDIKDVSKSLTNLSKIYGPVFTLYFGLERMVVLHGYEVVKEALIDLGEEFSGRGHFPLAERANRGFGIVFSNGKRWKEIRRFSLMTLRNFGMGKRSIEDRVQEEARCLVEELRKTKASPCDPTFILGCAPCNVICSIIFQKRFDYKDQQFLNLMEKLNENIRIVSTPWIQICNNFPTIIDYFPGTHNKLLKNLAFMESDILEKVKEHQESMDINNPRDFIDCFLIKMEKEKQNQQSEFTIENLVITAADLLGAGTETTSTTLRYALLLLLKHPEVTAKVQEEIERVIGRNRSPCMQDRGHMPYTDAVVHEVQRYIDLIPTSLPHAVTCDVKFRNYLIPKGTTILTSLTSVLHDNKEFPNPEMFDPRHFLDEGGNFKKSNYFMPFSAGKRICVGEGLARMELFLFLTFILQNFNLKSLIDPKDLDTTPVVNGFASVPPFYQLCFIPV

For `CCc1cc(/C(C)=N/OCc2ccc(C3CCCCC3)c(C(F)(F)F)c2)ccc1CN1CC(C(=O)O)C1` [siponimod], the t1/2 [1, 14] is listed as 33.21 (28) h, the AUCinf [1, 14] is listed as 89.3 (20; 79.2–99.4) ng·hour/mL and the Cmax [1, 14] is listed as 2.26 (6; 2.17–2.34) ng/mL. The Tmax [1, 14] was 5 (4.00–8.00) h, the t1/2 ([1]; 1 mg solution p.o. single dose) was 45.7 (26) h and the AUCinf ([1]; 1 mg solution p.o. single dose) was 349 (28; 292–406) ng·hour/mL. For the same compound, the Cmax ([1]; 1 mg solution p.o. single dose) was 7.43 (42; 5.37–9.50) ng/mL, the Tmax ([1]; 1 mg solution p.o. single dose) was 5 (4.00–15.7) h and the t1/2 [1, 15] was 29.3 (17) h. For the same compound, the AUCinf [1, 15] was 745 (25; 632–858) ng·hour/mL, the Cmax [1, 15] was 19.3 (19; 17.1–21.5) ng/mL and the Tmax [1, 15] was 6 (4.00–8.00) h. The t1/2 [1, 16] was 27.0 (22) h, the AUCinf [1, 16] was 766 (36; 598–935) ng·hour/mL and the Cmax [1, 16] was 21.9 (35; 16.7–27.0) ng/mL. The Tmax [1, 16] was 4 (3.00–8.00) h, the t1/2 ([1]; 5 mg capsule p.o. single dose) was 31.3 (19) h and the AUCinf ([1]; 5 mg capsule p.o. single dose) was 1,260 (20; 1,149–1,384) ng·hour/mL. The Cmax ([1]; 5 mg capsule p.o. single dose) was 38.5 (21; 33.5–41.5) ng/mL, the Tmax ([1]; 5 mg capsule p.o. single dose) was 3 (2.00–8.00) h and the t1/2 ([1]; 10 mg capsule p.o. single dose) was 32.0 (17) h. For the same compound, the AUCinf ([1]; 10 mg capsule p.o. single dose) was 2,710 (14; 2,507–2,915) ng·hour/mL, the Cmax ([1]; 10 mg capsule p.o. single dose) was 77.3 (25; 64.8–89.7) ng/mL and the Tmax ([1]; 10 mg capsule p.o. single dose) was 5 (3.82–16.0) h. For the same compound, the t1/2 [1, 17] was 42.3 (38) h, the AUCinf [1, 17] was 4,230 (25; 3,666–4,792) ng·hour/mL and the Cmax [1, 17] was 111 (32; 93.7–128.4) ng/mL. For the same compound, the Tmax [1, 17] was 4 (2.00–8.00) h, the t1/2 ([1]; 25 mg capsule p.o. single dose) was 47.7 (20) h and the AUCinf ([1]; 25 mg capsule p.o. single dose) was 8,140 (24; 6,987–9,302) ng·hour/mL. For the same compound, the Cmax ([1]; 25 mg capsule p.o. single dose) was 217 (29; 180–254) ng/mL, the Tmax ([1]; 25 mg capsule p.o. single dose) was 3.50 (1.50–12.0) h and the t1/2 ([1]; 75 mg capsule p.o. single dose) was 56.7 (12) h. The Cmax ([1]; 75 mg capsule p.o. single dose) was 491 (51; 346–637) ng/mL, the Tmax ([1]; 75 mg capsule p.o. single dose) was 6 (2.00–24.00) h and the “elimination half‐life (t1/2), range” value [1] was 22 to 38 h. The “mean elimination half‐life (t1/2)” value [1] was ~ 30 hours, the AUCinf ([2]; 0.25 mg i.v. single dose) was 80.1 (25.6; 47.7–125) ng·hour/mL and the Cmax ([2]; 0.25 mg i.v. single dose) was 3.22 (19; 1.88–3.81) ng/mL. For the same compound, the t1/2 ([2]; 0.25 mg i.v. single dose) was 27.4 (22.5; 20.1–47.7) h, the Tmax ([2]; 0.25 mg i.v. single dose, median (range)) was 2.92 (2.92–2.92) h and the AUCinf ([2]; 0.25 mg p.o. single dose) was 67.4 (26; 39.8–105) ng·hour/mL. The Cmax ([2]; 0.25 mg p.o. single dose) was 1.71 (24; 0.920–2.30) ng/mL, the t1/2 ([2]; 0.25 mg p.o. single dose) was 26.7 (22; 17.2–43.8) h and the fmCYP2C9 ([3]; CYP2C9*1/*1) was 0.804. For the same compound, the fmCYP2C9 ([3]; CYP2C9*1/*2) was 0.788, the fmCYP2C9 ([3]; CYP2C9*1/*3) was 0.678 and the fmCYP2C9 ([3]; CYP2C9*2/*2) was 0.727. For the same compound, the fmCYP2C9 ([3]; CYP2C9*2/*3) was 0.616, the “AUC(0–24 h)” value ([4]; 0.3 mg solution p.o. q.d.) was 97.9 (19) ng·hour/mL and the Cmin ([4]; 0.3 mg solution p.o. q.d.) was 2.83 (27) ng/mL. For the same compound, the Cmax ([4]; 0.3 mg solution p.o. q.d.) was 5.13 (16; 4.76–5.86) ng/mL, the “AUC(0–24 h)” value ([4]; 1 mg solution p.o. q.d.) was 282 (16) ng·hour/mL and the Cmin ([4]; 1 mg solution p.o. q.d.) was 7.74 (20) ng/mL. For the same compound, the Cmax ([4]; 1 mg solution p.o. q.d.) was 14.9 (10; 14.0–15.9) ng/mL, the “AUC(0–24 h)” value ([4]; 2.5 mg capsule p.o. q.d.) was 692 (45) ng·hour/mL and the Cmin ([4]; 2.5 mg capsule p.o. q.d.) was 15.2 (120) ng/mL. For the same compound, the Cmax ([4]; 2.5 mg capsule p.o. q.d.) was 38.3 (37; 29.1–47.4) ng/mL, the “AUC(0–24 h)” value ([4]; 10 mg capsule p.o. q.d.) was 2,580 (24) ng·hour/mL and the Cmin ([4]; 10 mg capsule p.o. q.d.) was 70.6 (29) ng/mL. The Cmax ([4]; 10 mg capsule p.o. q.d.) was 147 (24; 126–168) ng/mL, the “AUC(0–24 h)” value ([4]; 20 mg capsule p.o. q.d.) was 6,370 (23) ng·hour/mL and the Cmin ([4]; 20 mg capsule p.o. q.d.) was 166 (88) ng/mL. For the same compound, the Cmax ([4]; 20 mg capsule p.o. q.d.) was 359 (17; 325–394) ng/mL, the “Fraction available from dosage form” value ([5]; based on amount of siponimod excreted to feces) was 0.91 ^c and the Absorption rate constant ([5]; estimated based on PopPK model, ref Novartis data on file) was 0.687 ^d 1/hour. The “fraction metabolized via CYP2C9 (fm,CYP2C9)” value ([6]; in vitro phenotyping data) was 0.79, the “contribution of CYP2C9 to metabolism” value ([6]; in vitro phenotyping, normalized to 100%) was 79.3% and the “lower total body clearance from plasma vs CYP2C9*1/*1” value ([7]; CYP2C9*1/*3) was 35–38%. The “lower total body clearance from plasma vs CYP2C9*1/*1” value ([7]; CYP2C9*2/*2) was 20%, the “lower total body clearance from plasma vs CYP2C9*1/*1” value ([7]; CYP2C9*2/*3) was 45–48% and the “lower total body clearance from plasma vs CYP2C9*1/*1” value ([7]; CYP2C9*3/*3) was 74%. For the same compound, the AUCinf ([8]; CYP2C9*1/*1) was 70.5 (21.2) ng·hour/mL, the t1/2 ([8]; CYP2C9*1/*1) was 28.1 (18.5) h and the AUCinf ([8]; CYP2C9*2/*3) was 144 (15.7) ng·hour/mL. The Cmax ([8]; CYP2C9*2/*3) was 2.45 (13.1) ng/mL, the t1/2 ([8]; CYP2C9*2/*3) was 50.9 (31.7) h and the AUCinf ([8]; CYP2C9*3/*3) was 271 (22.4) ng·hour/mL. The Cmax ([8]; CYP2C9*3/*3) was 2.35 (29.0) ng/mL, the t1/2 ([8]; CYP2C9*3/*3) was 126 (12.7) h and the “contribution of CYP3A4 to metabolism” value [9] was 18.5%. The fmCYP2C19 ([10]; fraction metabolized) was 0.001, the “CLint (CYP2C19)” value ([10]; retrograde calculator from CL 3.12 L/hour, fu(mic) set to 1) was 0.593 µL/min/pmol and the AUC decrease ([11]; CYP2C9*1/*2) was 9–10%. For the same compound, the AUC decrease ([11]; CYP2C9*1/*3) was 24%, the AUC reduction [11, 18] was 57% and the Cmax reduction [11, 18] was 45%. For the same compound, the AUC increase [11, 19] was “increased approximately two fold”, the Cmax increase [11, 19] was ~ 10% and the “CLint (CYP3A4)” value [12] was 5.607 µL/min/pmol. For the same compound, the fmCYP3A4 ([12]; CYP2C9*1/*1) was 0.175, the fmCYP3A4 ([12]; CYP2C9*1/*2) was 0.189 and the fmCYP3A4 ([12]; CYP2C9*1/*3) was 0.287. The fmCYP3A4 ([12]; CYP2C9*2/*2) was 0.244, the fmCYP3A4 ([12]; CYP2C9*2/*3) was 0.343 and the fmCYP3A4 ([12]; fraction metabolized) was 0.185. The “CLint (CYP2C8)” value [13] was 2.941 µL/min/pmol and the fmCYP2C8 ([13]; fraction metabolized) was 0.017.
